{"data": "Measured values collected from several papers", "organism": "Klebsiella pneumoniae", "effect on": "microbial growth", "note": "Compare with care: the assays were run in different laboratories."}
{"Compound": "CC1(C)S[C@@H]2[C@H](NC(=O)[C@H](N)c3ccc(O)cc3)C(=O)N2[C@H]1C(=O)O", "test": "broth dilution", "system": "ATCC13883", "MIC": "> 64 µg/mL"}
{"Compound": "CC1(C)S[C@@H]2[C@H](NC(=O)[C@H](N)c3ccccc3)C(=O)N2[C@H]1C(=O)O", "test": "broth dilution", "system": "ATCC43816", "MIC": "172 µM"}
{"Compound": "CN(C)[C@@H]1C(O)=C(C(N)=O)C(=O)[C@@]2(O)C(O)=C3C(=O)c4c(O)cccc4[C@@](C)(O)[C@H]3C[C@@H]12", "test": "broth dilution", "system": "ATCC13883", "MIC": "1 µg/mL"}
{"Compound": "O=C(O)c1cn(C2CC2)c2cc(N3CCNCC3)c(F)cc2c1=O", "test": "broth dilution", "system": "ATCC27736", "conditions": "16 h", "MIC": "0.1 µM"}
{"Compound": "CCCCCCC#Cc1cncc(-c2nnc(SCc3cc([N+](=O)[O-])cc([N+](=O)[O-])c3)n2CCCN)c1", "test": "broth dilution", "system": "DSM30104", "MIC": "> 64 µg/mL"}
{"Compound": "CCCCCCCCN=c1ccn(CCCCCCCCCCn2ccc(=NCCCCCCCC)cc2)cc1", "system": "ATCC4352", "MIC": "0.5 µM"}
{"Compound": "C[C@H]1[C@H](NC(=O)/C(=N\\OC(C)(C)C(=O)O)c2csc(N)n2)C(=O)N1S(=O)(=O)O", "test": "broth dilution", "system": "ATCC43816", "MIC": "< 0.5 µg/mL"}
{"Compound": "Cc1onc(-c2ccccc2)c1C(=O)N[C@@H]1C(=O)N2[C@@H]1SC(C)(C)[C@@H]2C(=O)O", "test": "broth dilution", "system": "ATCC700603", "MIC": "8 µg/mL"}
{"Compound": "CC[C@H]1OC(=O)[C@H](C)[C@@H](O[C@H]2C[C@@](C)(OC)[C@@H](O)[C@H](C)O2)[C@H](C)[C@@H](O[C@@H]2O[C@H](C)C[C@H](N(C)C)[C@H]2O)[C@](C)(O)C[C@@H](C)C(=O)[C@H](C)[C@@H](O)[C@]1(C)O", "test": "broth dilution", "system": "ATCC43816", "MIC": "32 µg/mL"}
{"Compound": "C[C@@H](O)[C@H]1C(=O)N2C(C(=O)O)=C(S[C@@H]3CN[C@H](C(=O)N(C)C)C3)[C@H](C)[C@H]12", "test": "broth dilution", "system": "ATCC700603", "MIC": "2 µg/mL"}
{"Compound": "CN(C)c1cc(NC(=O)CNC(C)(C)C)c(O)c2c1C[C@H]1C[C@H]3[C@H](N(C)C)C(O)=C(C(N)=O)C(=O)[C@@]3(O)C(O)=C1C2=O", "test": "broth dilution", "system": "ATCC43816", "MIC": "< 0.5 µg/mL"}
{"Compound": "CCCCCCC#Cc1cncc(-c2nnc(SCc3cc([N+](=O)[O-])cc([N+](=O)[O-])c3)n2C2CCNCC2)c1", "test": "broth dilution", "system": "DSM30104", "MIC": "> 64 µg/mL"}
{"Compound": "CC[C@H]1OC(=O)[C@H](C)[C@@H](O[C@H]2C[C@@](C)(OC)[C@@H](O)[C@H](C)O2)[C@H](C)[C@@H](O[C@@H]2O[C@H](C)C[C@H](N(C)C)[C@H]2O)[C@](C)(O)C[C@@H](C)CN(C)[C@H](C)[C@@H](O)[C@]1(C)O", "test": "broth dilution", "system": "ATCC13883", "MIC": "1 µg/mL"}
{"Compound": "C[C@@H](O)[C@H]1C(=O)N2C(C(=O)O)=C(S[C@@H]3CN[C@H](C(=O)N(C)C)C3)[C@H](C)[C@H]12", "test": "broth dilution", "system": "ATCC43816", "MIC": "< 0.5 µg/mL"}
